Calls of active or inactive are those of the source. No cut-off for these calls is given here.
Assays:
Xenopus laevis = assay: Anesthetic potency in Xenopus laevis; type: functional, organism-based
[1] = molecular target: T1, GABA-A receptor; alpha-1/beta-2/gamma-2 (Homo sapiens) (UniProt P14867+P47870+P18507); assay: Agonist activity at human GABA-A alpha-1-beta-2-gamma-2 receptor expressed in Xenopus laevis assessed as increase in channel current at 10 uM by electrophysiology relative to control; type: functional
[2] = molecular target: T2, 5-hydroxytryptamine receptor 3A (Homo sapiens) (UniProt P46098); assay: Inhibition of 5HT3A receptor expressed in Xenopus oocyte at 9 uM
T2 sequence (whole entry): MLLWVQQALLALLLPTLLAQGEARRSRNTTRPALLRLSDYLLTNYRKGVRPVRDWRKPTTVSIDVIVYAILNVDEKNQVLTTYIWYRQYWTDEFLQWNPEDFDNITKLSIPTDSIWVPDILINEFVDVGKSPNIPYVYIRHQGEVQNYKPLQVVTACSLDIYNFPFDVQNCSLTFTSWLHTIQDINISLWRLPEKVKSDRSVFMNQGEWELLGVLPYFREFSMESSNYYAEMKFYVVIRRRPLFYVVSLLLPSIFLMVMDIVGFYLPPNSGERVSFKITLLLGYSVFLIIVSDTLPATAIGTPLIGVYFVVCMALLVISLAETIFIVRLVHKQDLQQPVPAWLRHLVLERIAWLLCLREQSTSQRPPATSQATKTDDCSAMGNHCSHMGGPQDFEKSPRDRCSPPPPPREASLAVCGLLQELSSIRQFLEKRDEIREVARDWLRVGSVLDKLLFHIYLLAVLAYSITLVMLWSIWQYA
Procedure, shortened: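 Oocytes injected with ~50 ng human 5-HT3A cRNA. Two-electrode voltage clamp at −50 mV, room temperature, ND96. Compound was pre-applied for 30 s, then co-applied with 100 μM 5-HT for 30 s. Peak current was expressed as a percentage of the mean of the flanking 100 μM 5-HT control currents. Fixed compound concentration of 9 μM.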

[3] = Inhibition of Torpedo nAChR expressed in Xenopus oocyte assessed as inhibition of ACh-induced channel current
[4] = molecular target: T1, GABA-A receptor; alpha-1/beta-2/gamma-2 (Homo sapiens); assay: Agonist activity at human GABA-A alpha-1-beta-2-gamma-2 receptor expressed in Xenopus laevis assessed as increase in channel current at 5 uM by electrophysiology relative to control; type: functional
[5] = molecular target: T1, GABA-A receptor; alpha-1/beta-2/gamma-2 (Homo sapiens); assay: Agonist activity at human GABAA alpha-1-beta-2-gamma-2 mutant receptor expressed in Xenopus laevis assessed as increase in channel current at 5 uM by electrophysiology relative to control; type: functional
Procedure, shortened: (§1)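 Oocytes expressing human α1β2(M286W)γ2L GABA-A receptor. Two-electrode voltage clamp at −50 mV, room temperature, ND96 pH 7.5. […] Applications lasted 15–20 s with ~3 min washes.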

[6] = molecular target: T1, GABA-A receptor; alpha-1/beta-2/gamma-2 (Homo sapiens); assay: Agonist activity at human GABAA alpha-1-beta-2-gamma-2 mutant receptor expressed in Xenopus laevis assessed as increase in channel current at 10 uM by electrophysiology relative to control; type: functional; procedure, shortened: as §1
Homo sapiens = species: Homo sapiens; assay: Agonist activity at human GABA-A alpha-1-beta-2-gamma-2 receptor expressed in Xenopus laevis assessed as increase in channel current at saturated concentration by electrophysiology relative to control; type: functional
[7] = molecular target: T1, GABA-A receptor; alpha-1/beta-2/gamma-2 (Homo sapiens); assay: Allosteric modulation of human GABAA alpha-1-beta-2-gamma-2 receptor expressed in Xenopus laevis assessed as enhancement of [3H]flunitrazepam binding up to 10 uM
[8] = molecular target: T1, GABA-A receptor; alpha-1/beta-2/gamma-2 (Homo sapiens); assay: Allosteric modulation of human GABAA alpha-1-beta-2-gamma-2 receptor expressed in Xenopus laevis assessed as enhancement of [3H]mucimol binding up to 10 uM
[9] = molecular target: T2, 5-hydroxytryptamine receptor 3A (Homo sapiens); assay: Inhibition of 5HT3A receptor expressed in Xenopus oocyte at 20 uM
[10] = molecular target: T2, 5-hydroxytryptamine receptor 3A (Homo sapiens); assay: Displacement of [3H]GR65630 from 5HT3A receptor expressed in Xenopus oocyte
Torpedo = assay: Binding affinity to Torpedo nAChR assessed as photoincorporation in to membrane; type: cell membranes; settings: tested as the 3H-labelled form
Procedure, shortened: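 Torpedo californica nAChR-rich membranes at 2 mg/mL in Torpedo saline pH 7.0 with 1 mM oxidized glutathione. Incubated 40 min at room temperature with 0.3 μM tritiated probe, ± carbamylcholine, proadifen, tetracaine or PCP, then irradiated at 365 nm for 30 min on ice. Subunits separated by SDS-PAGE. Incorporation measured by fluorography and by scintillation counting of excised bands (two parallel labelings).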

Row | Compound | EC50 (Xenopus laevis) [µM] | Imax [1] [%] | inhibition [2] [%] | IC50 [3] [µM] | fold change (FC) [4] | fold change (FC) [1] | fold change (FC) [5] | fold change (FC) [6] | Activity (Homo sapiens) [%] | Activity [7] | Activity [8] | inhibition [9] [%] | Activity [10] | Activity (Torpedo)
1 | CCOC(=O)c1cncn1[C@H](C)c1ccc(C2(C(F)(F)F)N=N2)cc1 | 17.1 | 0.73 | 34 | 11.3 |  |  |  |  |  |  |  |  |  | 
2 | CCOC(=O)c1cncn1[C@@H](C)c1ccc(C2(C(F)(F)F)N=N2)cc1 | 4.9 | 0.9 | 29 | 4.7 | 2.2 | 3 | 1.8 | 2.2 |  |  |  |  |  | 
3 | CCOC(=O)c1cncn1C(C)c1ccc(C2(C(F)(F)F)N=N2)cc1 (stereo unspecified) |  |  |  | 4.1 |  |  |  |  | 1.3 | inactive | inactive | 1.7 | inactive | Active
4 | CCOC(=O)c1cncn1[C@H](C)c1ccccc1 |  |  |  |  |  |  |  |  |  | Active |  |  | inactive | 
